High-throughput results deposited in PubChem by several laboratories.
PolyA inhibitor: yeast polyadenylation inhibition | S. cerevisiae SKY197-pL101 polyadenylation reporter, beta-gal luminescence; efflux-impaired pdr1/pdr3 knockout yeast; score 100 = 6 SD above DMSO | 300,000 tested, 0.02% active | AID 1875 | activity score, % at 12 µM;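 active means lowest replicate activity score at least 50, where 100 means six control SD above control mean; inconclusive means lowest score under 50 but half or more replicates reach 50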;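 further: yeast exposed to compound for 9 h at 30 °C; higher score means more reporter readthrough which indicates perturbed polyadenylation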
NALP1 yeast inh: NALP1 inhibition | S. cerevisiae NALP1/ASC/caspase-1 growth, X-gal OD620, 72 h | inhibition, % at 10 µM | 280,000 tested, 0.61% active | AID 2071; in the data active means inhibition mostly above about 24%, no sharp cut-off; inactive means mostly below about 32%
T cruzi repl: blocks replication of Trypanosoma cruzi. 300,000 tested, 1.4% active. inhibition, % (no concentration beside the values). T. cruzi beta-gal in NIH3T3, luminescence, 90 h;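 active means mean inhibition across valid replicates above about 55%, limit read from the data; inconclusive means mean below that limit but half or more replicates reach it; inactive means mean below it, under half of replicates reach it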;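 further: signal also drops with host cell toxicity which is not excluded here; higher percent means less beta-gal luminescence so fewer parasites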
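System: NIH/3T3 fibroblasts plus reporter T. cruzi. Medium: DMEM plus 2% FBS. Probe or stimulus: 5000 reporter trypomastigotes per well. Compound: single 50 nL compound addition per well in DMSO. Incubation: co-culture of at least 90 h after 3 h attachment. Detection: GalScreen β-gal luminescence, detergent lysis, 60 min. Evaluation: parasite load inhibition, %.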
Calb FLC: affects C. albicans growth with fluconazole. growth inhibition, % (concentration not given with the values). C. albicans CaCi-2 (fluconazole-resistant clinical isolate) + fluconazole, Alamar Blue growth, 48 h. AID 1979. 300,000 tested, 0.57% active;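 active means growth inhibition above about 58% in most replicates, limit read from the data, passing the limit was not always enough; inconclusive means exactly half the replicates above a set limit; inactive means most replicates below a set limit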;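 further: all wells also contain fluconazole at 8 µg/ml as a sub-toxic cotreatment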
L major viab: Leishmania major promastigote growth inhibition; Leishmania major promastigotes, resazurin fluorescence viability; inhibition, % at 10 µM; 200,000 tested, 9% active;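 further: promastigotes grown with compound for 44 hours at 28 °C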
NALP3 yeast inh: inhibitors of NALP3 inflammasome in yeast; Yeast reconstituted NLRP3/ASC/caspase-1, beta-gal luminescence, 24 h; inhibition, % at 10 µM; 330,000 tested, 0.39% active;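 active means inhibition of 50% or more; inactive means inhibition below 50%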
NALP3 yeast conf: NALP3 inhibition confirmation in yeast. 1,300 tested, 81% active. inhibition, % at 10 µM. yeast expressing human NALP3, luminescence. shares compounds with NALP3 yeast inh. AID 435006; in the data active means inhibition above about 48%
Casp1-ASC yeast: active in yeast caspase-1-ASC counter-screen for NALP3 inhibitors; shares compounds with NALP3 yeast inh; yeast expressing Caspase-1-ASC, luminescence counter screen; inhibition, % at 10 µM; 1,000 tested, 66% active
NALP3 yeast rt: retest-confirmed inhibitor of NALP3 in yeast | inhibition, % at 10 µM | yeast expressing human NALP3, luminescence read-out | shares compounds with NALP3 yeast inh | 1,000 tested, 53% active
Each line names hits and unclear results; the compound was inactive in the other large screens (follow-up assays come after a bar, where shown). Many of the other results were omitted from the sample, so hits are more common in it than they were. Unless noted, no stated cut-off is given here; in the data, active means inhibition above about 50%; inactive means the rest.

CN1CCN(S(=O)(=O)c2ccc(SCCOc3ccc(Cl)cc3)nc2)CC1	NALP3 yeast inh 73.7 (no result: PolyA inhibitor, NALP1 yeast inh, T cruzi repl, Calb FLC, L major viab) | NALP3 yeast conf 74.3 | Casp1-ASC yeast inactive | NALP3 yeast rt inactive
Cc1ccc(C)c(N2CCN(C(=O)C3CCN(S(=O)(=O)c4c(C)noc4C)CC3)CC2)c1	none (no result: L major viab)
CCOC(=O)/C(=N\Nc1ccc(Br)cc1)N1CC(C)OC(C)C1 (stereo unspecified)	none (no result: NALP1 yeast inh, L major viab)
COC(=O)c1ccc(CN2CCCC(CNC(=O)Cc3ccc(OC)cc3)C2)cc1 (stereo unspecified)	none (no result: L major viab)
CCOc1ccc(NC(=O)c2ccc(NC(=S)NC3CCCCC3)cc2)cc1	none
O=C(CCN=C1NS(=O)(=O)c2ccccc21)OCc1nnc(-c2ccc([N+](=O)[O-])cc2)o1	none (no result: PolyA inhibitor, NALP1 yeast inh, T cruzi repl, Calb FLC, L major viab)
COC(=O)c1ccccc1NC1=C/C(=N\S(=O)(=O)c2ccc(C(=O)O)cc2)c2ccccc2C1=O	NALP3 yeast inh 51 (no result: L major viab) | NALP3 yeast conf 64 | Casp1-ASC yeast 84 | NALP3 yeast rt 77
Cn1c(=O)c(C(=O)NNC(=O)c2ccccc2F)c(O)c2ccccc21	NALP3 yeast inh 64.1 (no result: L major viab) | NALP3 yeast conf 81.9 | Casp1-ASC yeast inactive | NALP3 yeast rt 54.2
CC(=O)N1N=C(c2ccc(C)c([N+](=O)[O-])c2)OC1(C)C	NALP3 yeast inh 53 (no result: L major viab) | NALP3 yeast conf 49 | Casp1-ASC yeast 75 | NALP3 yeast rt 57
CCOC(=O)c1c(S(=O)(=O)NCCCc2ccco2)c(C)n(C)c1C	none (no result: L major viab)
O=C(CSc1ncnc2c1oc1ccccc12)NCc1ccc(F)cc1	NALP3 yeast inh 55 | NALP3 yeast conf 63 | Casp1-ASC yeast inactive | NALP3 yeast rt inactive
CCOC(=O)c1cnc(SC)nc1N1CCCC1	NALP3 yeast inh 55.5 | NALP3 yeast conf 51.6 | Casp1-ASC yeast 55.6 | NALP3 yeast rt inactive
COc1cccc2oc3cc(C#CC4(O)CCCCC4)ccc3c(=O)c12	NALP3 yeast inh 57 (no result: L major viab) | NALP3 yeast conf 60 | Casp1-ASC yeast 62 | NALP3 yeast rt inactive
Cc1csc(SCC(=O)Nc2ccc(Cl)cn2)n1	none
Cn1c(=O)c(C(=O)NNC(=O)c2ccc(Br)cc2)c(O)c2ccccc21	NALP3 yeast inh 60.2 (no result: L major viab) | NALP3 yeast conf 78.5
Cc1ccc(/C=C2\SC(=S)N(c3cccnc3)C2=O)cc1	NALP3 yeast inh 54 | NALP3 yeast conf inactive
CCCCCCN[C@H]1CCC2C3CC=C4C[C@@H](O)CC[C@]4(C)C3CC[C@@]21C (stereo partly specified)	NALP3 yeast inh 62 (no result: PolyA inhibitor, NALP1 yeast inh, T cruzi repl, Calb FLC, L major viab) | NALP3 yeast conf 66
O=C1/C(=C/c2ccccn2)SC(=S)N1c1cccc(O)c1	NALP3 yeast inh 81 (no result: NALP1 yeast inh, L major viab) | NALP3 yeast conf 74 | Casp1-ASC yeast 80 | NALP3 yeast rt 51
CN1CCN(C(c2cccc(C(F)(F)F)c2)c2nnnn2C(C)(C)C)CC1 (stereo unspecified)	none
N#CCC(=O)NNc1c([N+](=O)[O-])cc(C(F)(F)F)cc1[N+](=O)[O-]	none (no result: NALP1 yeast inh, L major viab)
Cc1nc(Nc2nc3c(c(=O)[nH]2)CCC3)nc2ccccc12	NALP3 yeast inh 77 (no result: NALP1 yeast inh, L major viab) | NALP3 yeast conf 71 | Casp1-ASC yeast inactive | NALP3 yeast rt inactive
O=C(Cn1nc(-c2nn(CC(=O)c3ccccc3)c3[n+]2CCCCC3)[n+]2c1CCCCC2)c1ccccc1	none (no result: L major viab)
COc1ccccc1N1CCN(c2nccc(C)n2)CC1	NALP3 yeast inh 51 (no result: L major viab) | NALP3 yeast conf 63 | Casp1-ASC yeast 52 | NALP3 yeast rt inactive
Cc1ccc(C2=NN(C(=O)CCl)C(c3ccco3)C2)o1 (stereo unspecified)	none (no result: L major viab)
FC(F)(F)c1ccnc(NCc2ccco2)n1	none (no result: NALP1 yeast inh, L major viab)
Cc1ccccc1CN1CCSc2sccc2C1=O	NALP3 yeast inh 58.4 | NALP3 yeast conf inactive | Casp1-ASC yeast inactive | NALP3 yeast rt inactive
N#CCCN(Cc1cccnc1)C(=S)Nc1ccc(OC(F)F)cc1	none
Cc1ccc(Nc2c(-c3ccccn3)nc3cc(C)ccn23)cc1	T cruzi repl 76.3, Calb FLC inconclusive, L major viab 100.7, NALP3 yeast inh 53.4 | NALP3 yeast conf 62.8 | Casp1-ASC yeast 50.5 | NALP3 yeast rt inactive
Cc1cccc(NC(=O)c2ccccc2O)c1C	NALP3 yeast inh 57 | NALP3 yeast conf 57 | Casp1-ASC yeast 52 | NALP3 yeast rt 59
COc1ccc(NCCC(O)c2ccc(Cl)cc2)cc1 (stereo unspecified)	NALP3 yeast inh 59.1 (no result: L major viab) | NALP3 yeast conf 67.1 | Casp1-ASC yeast inactive | NALP3 yeast rt inactive
COc1cc(NC(=O)CN2C(=O)CN(C)C2=O)c(C)cc1[N+](=O)[O-]	NALP3 yeast inh 81 | NALP3 yeast conf inactive
CCN1CCN(c2ccc(S(=O)(=O)N3CCCCC3)cc2NC(=O)c2ccc(F)cc2)CC1	none
COc1ccc(/C=C/C(=O)Nc2ccc3c(c2)CCC3)cc1OC	NALP3 yeast inh 59.5 | NALP3 yeast conf inactive
CC(C)Nc1ncnc2c1cnn2-c1ccccc1	NALP3 yeast inh 58 | NALP3 yeast conf 65 | Casp1-ASC yeast inactive | NALP3 yeast rt inactive
Cc1cccn2c(=O)c(C=C(C#N)C#N)c(N3CCN(c4cccc(Cl)c4)CC3)nc12	none (no result: L major viab)
O=C1c2ccsc2SCCN1Cc1ccccc1Cl	NALP3 yeast inh 50.7 | NALP3 yeast conf 56.5 | Casp1-ASC yeast inactive | NALP3 yeast rt inactive
Cc1ccc(NC(=S)N(C)C(c2ccccc2)c2ccccc2)cc1C	none (no result: L major viab)
O=C1c2ccccc2C(=O)N1c1ncc(Cc2ccc(Cl)cc2)s1	none (no result: PolyA inhibitor, T cruzi repl, Calb FLC, NALP3 yeast inh)
Cc1ccc(C2=NN(CC(=O)NCCC(C)C)C(=O)CC2)cc1	none (no result: L major viab)
C=CCSc1n[nH]c(-c2ccc(OCCC)cc2)n1	Calb FLC 112, NALP3 yeast inh 57 | NALP3 yeast conf 73 | Casp1-ASC yeast 56 | NALP3 yeast rt inactive
CC1(C)CC(=O)C2=C(C1)N(c1ccccc1)C(=O)CC2c1ccc(O)cc1 (stereo unspecified)	none
CNC(=S)N(CCc1ccccc1)Cc1cc2cc(OC)c(OC)cc2[nH]c1=O	none
COc1ccc(-c2nc3c(c(SCC(=O)N4CCOCC4)n2)Cc2c(CO)cnc(C)c2O3)cc1	none (no result: L major viab)
Cc1ccc2c(c1)sc(=NC(=O)C1CC1)n2C	none (no result: NALP1 yeast inh, L major viab)
O=C(Cc1c(F)c(F)c(F)c(F)c1F)Nc1nc(-c2ccccc2)cs1	none (no result: L major viab)
Cc1nn(CC(=O)N2c3ccccc3NC(=O)C2(C)C)c(C)c1[N+](=O)[O-]	none
O=C(/C=C/c1c(F)cccc1Cl)c1ccc(O)cc1	PolyA inhibitor inconclusive, NALP3 yeast inh 91 (no result: L major viab) | NALP3 yeast conf 87 | Casp1-ASC yeast 58 | NALP3 yeast rt inactive
O=C1/C(=C/c2cccnc2)SC(=S)N1CCc1ccccc1	NALP3 yeast inh 50 (no result: L major viab) | NALP3 yeast conf inactive
CC1CCCN(c2ncnc3c2cnn3-c2ccccc2)C1 (stereo unspecified)	NALP3 yeast inh 54 (no result: L major viab) | NALP3 yeast conf 62
CC(=O)N1CCN(S(=O)(=O)c2ccc(S(=O)(=O)N3CCCC(C)C3)cc2)CC1 (stereo unspecified)	none (no result: L major viab)
